PubChem BioAssay
Calls of active or inactive are those of the source.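 The calls were made as follows, unless noted: active = Her2 level under about 52% in both replicate screens, with viability over 70% of control (limit read from the data); inconclusive = Her2 under the limit in one screen only, or viability under 70%; inactive = Her2 level above the set limit.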

How the values were obtained:
[1] = Her2 expression decrease, cell viability multiplex – SKBR3 breast tumor cells, AlphaScreen, ATP viability, primary screen (AID 461); settings: SKBR3 Her2 protein level, 18-24 h, measured here: SKBR3 viability, ATP luminescence, at 10 µM;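 as to Her2 level: lower value means less Her2 protein in the cells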;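 as to viability: percent of carrier control wells set as 100% viability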
[2] = biological target: Receptor tyrosine-protein kinase erbB-2 (Homo sapiens) (UniProt P04626); assay: as above; settings: 18-24 h, at 10 µM, stronger effect = lower value
[3] = reduced viability of SK-BR-3 breast cancer cells – cell-based, 24 h, human, pilot screen (AID 572;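 active = viability at or below 10% of carrier control in both of two separate runs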;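 also: compound exposure lasted between 18 and 24 h rather than exactly 24 h; 100% = carrier-treated control wells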); settings: SK-BR-3 viability, CellTiter-Glo luminescence, at 10 µM, stronger effect = lower value
[4] = HUVEC growth inhibition – cell-based, human, primary screen (AID 575;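 active = viability at or below 30% in both replicate assays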;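 also: 100% = median of untreated cell wells with 0.1% DMSO on each plate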); settings: HUVEC proliferation, CellTiter-Glo luminescence, 72 h; at 10 µM; stronger effect = lower value
Outline: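 Material: primary human umbilical vein endothelial cells / Schedule: 72 h exposure, 37 °C, 5% CO2, 30 min RT equilibration / Signal: ATP-based CellTiter-Glo luminescent read / Read-out basis: percent of median DMSO-control luminescence / Control set: 32 DMSO-only cell-control wells (high), 32 MePR drug-control wells (low) per plate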

[5] = H69AR cell proliferation blockers – human, duplicate replicates, primary screen (AID 580;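 active = viability at or under a set limit in both replicates, limit being median viability minus 3 SD, cut at about 48% in these data, passing the limit was not always enough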;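 also: 100% = mean luminescence of untreated wells and 0% = no signal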); settings: H69AR lung tumor cells viability, ATP luminescence, 72 h; at 10 µM; stronger effect = lower value
[6] = MRP1 drug-resistance reversers in H69AR cells – cell-based, doxorubicin co-treatment, pilot screen (AID 601;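 active = viability loss from added drug above about 55%, and viability with drug at most 40%, in both replicates, limit read from the data, passing the limit was not always enough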); settings: CellTiter-Glo, 72 h, at 10 µM; for differential viability (reversal): stronger effect = higher value
[7] = yeast transport mutant growth inhibition pilot in 384-well plates, post-Golgi transport modulator project (AID 636; in the data active = inhibition above about 31%); settings: absorbance 615 nm, about 18 h, stronger effect = higher value
[8] = growth suppression of yeast trafficking mutant, preliminary HTS, modulators of trafficking downstream of Golgi apparatus project, 1536-format plate, OD 615 nm (AID 637; in the data active = inhibition above about 30%); settings: yeast transport mutant growth, absorbance 615 nm, 18 h; stronger effect = higher value
[9] = H69AR cells + 2 uM doxorubicin, measured here: viability with 2 uM doxorubicin, stronger effect = lower value
[10] = H69AR cells, compound alone cytotoxicity

Sequence of Receptor tyrosine-protein kinase erbB-2 (Homo sapiens) (P04626 whole entry, looked up): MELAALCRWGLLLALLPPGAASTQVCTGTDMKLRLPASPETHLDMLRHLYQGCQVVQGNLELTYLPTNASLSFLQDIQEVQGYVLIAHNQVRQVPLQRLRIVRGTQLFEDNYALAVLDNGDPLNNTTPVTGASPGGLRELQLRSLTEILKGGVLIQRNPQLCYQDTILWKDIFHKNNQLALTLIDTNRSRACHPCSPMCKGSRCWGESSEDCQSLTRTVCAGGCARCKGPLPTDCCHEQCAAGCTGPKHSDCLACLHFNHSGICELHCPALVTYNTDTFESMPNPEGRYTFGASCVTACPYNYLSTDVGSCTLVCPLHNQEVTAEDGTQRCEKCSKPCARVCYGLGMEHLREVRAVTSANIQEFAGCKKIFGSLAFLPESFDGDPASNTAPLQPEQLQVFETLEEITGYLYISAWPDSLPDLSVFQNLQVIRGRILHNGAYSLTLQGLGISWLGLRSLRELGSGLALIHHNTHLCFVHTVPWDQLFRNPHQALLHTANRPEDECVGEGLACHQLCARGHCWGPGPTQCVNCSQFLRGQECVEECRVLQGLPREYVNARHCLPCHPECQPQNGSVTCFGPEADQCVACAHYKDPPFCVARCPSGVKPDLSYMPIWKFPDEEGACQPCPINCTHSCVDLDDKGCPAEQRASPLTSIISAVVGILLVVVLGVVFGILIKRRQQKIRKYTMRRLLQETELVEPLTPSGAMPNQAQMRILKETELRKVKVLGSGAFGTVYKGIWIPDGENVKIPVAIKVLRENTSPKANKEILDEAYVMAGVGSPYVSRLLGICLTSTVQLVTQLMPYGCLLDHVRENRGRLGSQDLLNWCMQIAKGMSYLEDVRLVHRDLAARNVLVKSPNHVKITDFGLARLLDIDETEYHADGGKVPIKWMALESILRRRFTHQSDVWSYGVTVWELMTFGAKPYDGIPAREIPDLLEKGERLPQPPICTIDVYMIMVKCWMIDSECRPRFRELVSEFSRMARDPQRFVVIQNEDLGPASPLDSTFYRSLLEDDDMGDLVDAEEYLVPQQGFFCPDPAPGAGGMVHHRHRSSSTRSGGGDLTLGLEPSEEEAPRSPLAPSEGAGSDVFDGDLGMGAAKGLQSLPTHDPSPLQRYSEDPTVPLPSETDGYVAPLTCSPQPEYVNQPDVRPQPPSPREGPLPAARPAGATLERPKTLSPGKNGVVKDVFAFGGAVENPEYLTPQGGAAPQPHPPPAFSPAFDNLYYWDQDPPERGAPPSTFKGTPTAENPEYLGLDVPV

Compound	viability [1] [%]	Her2 level [2]	viability [3]	viability [4]	viability [5]	differential viability (reversal) ([6]; H69AR cells + 2 uM doxorubicin)	viability [6, 9] [%]	viability [6, 10] [%]	inhibition [7]	inhibition [8]
CC(C)(C)c1cc(C(=O)O)nn1-c1ccccc1	112	92% (inactive)	112% (inactive)	98.1% (inactive)	92.2% (inactive)	5.08% (inactive)	87.1	92.2	-4.47% (inactive)	-2.54% (inactive)
CCOC(=O)Nc1cc(OCC)c(NC(=O)C2CC2)cc1OCC	97	112% (inactive)	97% (inactive)	111% (inactive)	100% (inactive)	12.8% (inactive)	87.3	100	-6.13% (inactive)	-4.26% (inactive)
O=C(c1ccc2c(c1)c(=O)oc1ccccc12)N1CCCCC1	109	86% (inactive)	109% (inactive)	98.6% (inactive)	101% (inactive)	14.1% (inactive)	87.3	101	-2.11% (inactive)	3.17% (inactive)
CCN(CC)CCOC(=O)c1c(C)oc2ccc(O)cc12	102	109% (inactive)	102% (inactive)	89.7% (inactive)	95% (inactive)	3.9% (inactive)	91.1	95	-0.53% (inactive)	-6.94% (inactive)
Cn1cnnc1SCC(=O)NCc1cccc(C(F)(F)F)c1	88	97.5% (inactive)	88% (inactive)	102% (inactive)	94.3% (inactive)	0.52% (inactive)	93.8	94.3	-5.53% (inactive)	-1.43% (inactive)
CC(=O)C1=C(C)NC(C)=C(C(C)=O)C1c1cccs1	99	86% (inactive)	99% (inactive)	84.8% (inactive)	87% (inactive)	5.3% (inactive)	81.7	87	-2.08% (inactive)	-4% (inactive)
O=C(Nc1cccc(F)c1)c1cccc(S(=O)(=O)N2CCOCC2)c1	107	87% (inactive)	107% (inactive)	92.8% (inactive)	91.6% (inactive)	0.615% (inactive)	91	91.6	-6.71% (inactive)	-5.71% (inactive)
CCOC(=O)c1cc2sccc2n1CC(=O)Nc1ccc(OC)cc1OC	90	86.5% (inactive)	90% (inactive)	75.4% (inactive)	82% (inactive)	-7.66% (inactive)	89.6	82	-1.97% (inactive)	-3.82% (inactive)
CCOC(=O)COc1ccc(C2NC(C(=O)O)CS2)cc1 (stereo not given)	94.5	102% (inactive)	94.5% (inactive)	83.4% (inactive)	102% (inactive)	5.91% (inactive)	96.3	102	-3.03% (inactive)	-7.5% (inactive)
CCC(=O)Nc1c2c(nn1-c1ccccc1C)CSC2	86.5	89.5% (inactive)	86.5% (inactive)	104% (inactive)	102% (inactive)	12.8% (inactive)	89.4	102	-4.42% (inactive)	-3.65% (inactive)
CCN(CC)CCOc1cccc(C(C)C)c1	90.5	95.5% (inactive)	90.5% (inactive)	92.6% (inactive)	109% (inactive)	17.4% (inactive)	91.8	109	3.25% (inactive)	-1.64% (inactive)
CN1CCc2nc(SCC(=O)Nc3ccc(F)cc3)c(C#N)cc2C1	90.5	91.5% (inactive)	90.5% (inactive)	94.2% (inactive)	97% (inactive)	-4.23% (inactive)	101	97	-5.33% (inactive)	4.1% (inactive)
COc1ccc(S(=O)(=O)N2CCN(CC(=O)Nc3ccc(C)c(F)c3)CC2)cc1	89.5	93.5% (inactive)	89.5% (inactive)	86.4% (inactive)	25.5% (active)	-25.9% (inactive)	51.4	25.5	-5.2% (inactive)	-1.94% (inactive)
O=C(NCCN1CCOCC1)c1ccc2c(c1)N(Cc1ccccc1)C(=O)CS2	89.5	111% (inactive)	89.5% (inactive)	97.8% (inactive)	99.4% (inactive)	4.81% (inactive)	94.6	99.4	0.67% (inactive)	-0.32% (inactive)
COc1ccc(C2C(C#N)=C(N)OC3=C2C(=O)CC(C)C3)c(OC)c1OC (stereo not given)	102	134% (inactive)	102% (inactive)	101% (inactive)	100% (inactive)	3.42% (inactive)	96.6	100	2.86% (inactive)	-4.83% (inactive)
COc1ccccc1Nc1ncnc2c1cnn2-c1cccc(C)c1	94.5	88.5% (inactive)	94.5% (inactive)	87.7% (inactive)	95.4% (inactive)	10.9% (inactive)	84.5	95.4	-5.33% (inactive)	-8.71% (inactive)
O=C(CSCc1cccc(F)c1)N1CCN(c2ccccc2)CC1	92	93.5% (inactive)	92% (inactive)	91% (inactive)	101% (inactive)	5.28% (inactive)	96	101	-5% (inactive)	-4.67% (inactive)
O=C(OCC(=O)N1CCC(Cc2ccccc2)CC1)c1ccc[nH]c1=O	80.5	102% (inactive)	80.5% (inactive)	117% (inactive)	92.6% (inactive)	2.25% (inactive)	90.4	92.6	0.13% (inactive)	-12.3% (inactive)
Cc1oc2c(CN3CCCC3)c(O)ccc2c(=O)c1-c1ccccc1	88.5	82% (inactive)	88.5% (inactive)	80.1% (inactive)	89% (inactive)	2.93% (inactive)	86	89	-4.34% (inactive)	0.48% (inactive)
COc1cc(-c2nnc(SCc3c(F)cccc3Cl)o2)cc(OC)c1OC	70.5	103% (inactive)	70.5% (inactive)	68.5% (inactive)	85.2% (inactive)	3.85% (inactive)	81.3	85.2	-4.19% (inactive)	-4.1% (inactive)
CCc1cccc(NC(=O)C2CCCN(S(=O)(=O)c3c(C)[nH]c(=O)[nH]c3=O)C2)c1 (stereo not given)	89.5	82% (inactive)	89.5% (inactive)	97% (inactive)	95% (inactive)	6.79% (inactive)	88.2	95	-2.89% (inactive)	-3.83% (inactive)
Cc1cc2c(cc1C)C(=O)NC(C)(C)C2	104	98% (inactive)	104% (inactive)	79.4% (inactive)	95.2% (inactive)	-13.8% (inactive)	109	95.2	-2.7% (inactive)	-1.15% (inactive)
CCOC(=O)N1CCC(N2CC34C=CC(O3)C(C(=O)O)C4C2=O)CC1 (stereo not given)	102	99.5% (inactive)	102% (inactive)	92.4% (inactive)	100% (inactive)	18.3% (inactive)	81.8	100	-3.73% (inactive)	-4.26% (inactive)
CC(=O)Nc1c(O)nc(SCC(=O)Nc2nnc(CC(C)C)s2)[nH]c1=O	86.5	99.5% (inactive)	86.5% (inactive)	98.2% (inactive)	93.6% (inactive)	-8.89% (inactive)	102	93.6	3.2% (inactive)	22.4% (inactive)
CCCN1C2=C(C(=O)CCC2)C(c2ccc(O)c(Br)c2)C2=C1CCCC2=O	96	85.5% (inactive)	96% (inactive)	96.8% (inactive)	91.8% (inactive)	-1.01% (inactive)	92.8	91.8	-7.11% (inactive)	2% (inactive)
CCOc1ccc(NCCC(=O)c2ccc3c(c2)OCO3)cc1	90	84.5% (inactive)	90% (inactive)	75.7% (inactive)	66.1% (inactive)	-13.5% (inactive)	79.6	66.1	-6.71% (inactive)	-5.5% (inactive)
Cn1c(=O)c2c(nc(N3CCCCC3)n2CCSc2nc3ccccc3o2)n(C)c1=O	100	105% (inactive)	100% (inactive)	88.4% (inactive)	82.2% (inactive)	1.8% (inactive)	80.4	82.2	-0.67% (inactive)	-6.39% (inactive)
COc1ccc(C(=O)NCCSc2ccccn2)cc1	97	108% (inactive)	97% (inactive)	102% (inactive)	96% (inactive)	17.4% (inactive)	78.6	96	-7.07% (inactive)	0.32% (inactive)
O=C(Nc1ccon1)c1csc2c1CCCC2	92.5	85% (inactive)	92.5% (inactive)	83.2% (inactive)	98.3% (inactive)	10.9% (inactive)	87.4	98.3	-5.66% (inactive)	2% (inactive)
